Source: PubChem (several laboratories)
PostGolgi yeast: phenotypic screen on post-Golgi transport, primary screen. post-Golgi transport phenotypic cell assay. AID 739, 2007. 98,000 tested, 0.9% active. inhibition, % at 10 µM;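 further: yeast cells grown in 1536-well plates; yeast grown about 18 h at 30C before absorbance read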
PostGolgi ctrl: growth inhibition of yeast control strain, primary screen, counter-screen for post-Golgi transport modulator project | efflux-deficient yeast background strain, growth absorbance A615, 16 h | inhibition, % at 10 µM | 98,000 tested, 5% active | AID 738, 2007
PLAP activator: PLAP enzyme activators, biochemical, luminescence, HTS; activation fold at 20 µM; 96,000 tested, 1.2% active; purified PLAP enzyme, luminescent substrate read-out; active compounds read high; Alkaline phosphatase, placental type (Homo sapiens), P05187; AID 696, 2007; in the data active means activation fold above about 2
Target sequence (P05187 whole entry, looked up): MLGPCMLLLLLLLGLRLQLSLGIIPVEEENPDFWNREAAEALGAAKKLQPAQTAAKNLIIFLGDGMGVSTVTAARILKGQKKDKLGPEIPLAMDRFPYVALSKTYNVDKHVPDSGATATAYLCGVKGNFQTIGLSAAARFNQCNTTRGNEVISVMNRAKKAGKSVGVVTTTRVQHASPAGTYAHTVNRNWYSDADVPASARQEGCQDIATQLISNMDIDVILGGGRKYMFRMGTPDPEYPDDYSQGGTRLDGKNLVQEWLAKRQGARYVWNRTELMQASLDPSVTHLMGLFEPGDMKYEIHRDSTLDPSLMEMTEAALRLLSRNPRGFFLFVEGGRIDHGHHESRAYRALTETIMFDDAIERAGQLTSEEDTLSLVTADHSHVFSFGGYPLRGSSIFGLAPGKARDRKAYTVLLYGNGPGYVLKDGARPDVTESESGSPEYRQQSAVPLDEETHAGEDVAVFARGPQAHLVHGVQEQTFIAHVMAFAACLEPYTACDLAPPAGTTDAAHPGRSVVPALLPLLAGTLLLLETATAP
E coli WT exp: growth inhibitors of wild-type E. coli, primary screen, strain BW25113, expanded library, OD600 | AID 710, 2007 | 98,000 tested, 0.15% active | growth inhibition, % at 100 µM | OD600 absorbance;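 active means growth inhibition above about 50% at one test dose, limit read from the data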;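 further: growth measured after 20 h incubation at 37 °C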
Ecoli tolC: growth inhibitors of E. coli tolC mutant, primary screen, strain BW25113 ΔtolC::kan, 384-well; OD615; growth inhibition, % at 10 µM (by protocol); 65,000 tested, 2.2% active; AID 573, 2007;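 active means growth inhibition at or above a cutoff equal to the mean over every tested compound plus 3 SD, cut at about 60% in these data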;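 further: growth measured after 20 h incubation at 37 °C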
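Test system: E. coli BW25113 ΔtolC::kan bacteria; incubation: 37 °C, 20 h exposure; medium: LB broth supplemented with 50 µg/mL kanamycin; read-out basis: percent growth inhibition; signal: A615 absorbance measurement; compound: 10 µM final, single dose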
Numbers without * were called inactive; x = not tested or not shown. Only some compounds are listed: those with a hit (about 7.2% of all), similar ones and a draw of the others. Unless noted, no stated cut-off is given here; in the data, active means inhibition above about 30%; inactive means the rest.

SMILES | PostGolgi yeast | PostGolgi ctrl | PLAP activator | E coli WT exp | Ecoli tolC
COc1ccc(CNC(=O)CN(C(=O)c2cc3sccc3n2C)C2CCCC2)cc1 | -4 | 1 | 1 | 1 | -13
CN1/C(=C/C(=O)c2cccs2)Sc2ccccc21 | 0 | 11 | 0.7 | -9 | x
CC(C)C(=O)N(c1cc2sc(=O)oc2c2ccccc12)S(=O)(=O)c1cccs1 | 10 | 67* | 1.2 | -3 | x
CCCN(CCC)c1nc(NC2CCN(C(=O)OCC)CC2)nc(OC)n1 | 4 | 18 | 1.3 | -9 | 81*
Cc1ccc(NC2=C(N3CCOCC3)C(=O)c3ccccc3C2=O)cc1 | -4 | 3 | 1.1 | -3 | x
CC1CN(C2CCN(S(=O)(=O)c3ccc(F)cc3)CC2)CC(C)O1 (stereo not drawn) | 48* | 30* | 0.9 | -1 | x
CCCCc1ccc(NC(=O)COCC)cc1 | 7 | 0 | 1 | 15 | 16
c1cncc(-c2nnc(SCc3cccc4ccccc34)o2)c1 | -5 | 15 | 1.3 | -7 | 31
O=C1C2CC=CCC2C(=O)N1c1n[nH]c(CCc2ccccc2)n1 (stereo not drawn) | 34* | 10 | 1.2 | 6 | x
CO/N=C(\c1nonc1N)N1CCN(c2ccc([N+](=O)[O-])cc2Cl)CC1 | 0 | 32* | 1.1 | -8 | x
COc1ccc(-c2cc(C(=O)N3CCOCC3)no2)cc1OC | 8 | -7 | 0.9 | -2 | -4
COc1ccccc1N1CCN(C(=O)c2sc3nc(-c4ccc(F)cc4)cn3c2C)CC1 | -9 | 45* | 1.4 | -6 | 5
COc1ccc(/C(O)=C2\C(=O)C(=O)N(CC3CCCO3)C2c2cc(OC)ccc2OC)cc1 (stereo not drawn) | 0 | 5 | 0.9 | -2 | 100*
C/C(CC(=O)Nc1ccc(N(C)C)cc1)=N\NC(=O)c1ccccn1 | -35 | 2 | 2* | 0 | x
Cc1nc2c(n1C1CCCCC1)C(=O)c1ccccc1C2=O | 6 | 14 | 0.9 | 0 | x
COc1cccc(-c2cc(C(=O)Nc3cc(C)on3)no2)c1 | 2 | 0 | 0.8 | 0 | -8
Cc1nc(NC(=O)c2ccccc2)sc1-c1csc(Nc2ccc(F)cc2)n1 | 33* | -3 | 1 | -16 | x
Cc1cc(=O)[nH]c(SCc2cc(=O)n3nc(C)sc3n2)n1 | 1 | -11 | 1.1 | 9 | -7
CCCCc1nc(SCC(=O)Nc2cc(C)on2)n[nH]1 | -2 | 3 | 2.3* | -2 | -12
Cc1[nH]n(-c2ccccc2)c(=O)c1/C=N/c1ccccn1 | 1 | -3 | 2.1* | 3 | -21
CC1CCCc2sc3nc(NCc4ccco4)n4ncnc4c3c21 (stereo not drawn) | -1 | 57* | x | -11 | 81*
COc1ccc2c(c1)sc1nc(-c3ccccc3)cn12 | 7 | 10 | 1.3 | -11 | 99*
O=C(NCC(c1cccnc1)N1CCN(c2ccc(F)cc2)CC1)OCc1ccccc1 (stereo not drawn) | 59* | 25 | 1.6 | 7 | 11
CC(C)(C)C(=O)/C=C(\N)c1ccccn1 | 7 | 4 | 1.2 | -3 | -13
CSc1cccc(NC(=O)CN(c2cc(C)ccc2C)S(C)(=O)=O)c1 | 1 | 5 | 1.2 | -16 | 8
SMILES | PostGolgi yeast | PostGolgi ctrl | PLAP activator | E coli WT exp | Ecoli tolC
COCCn1nnnc1C(C(C)C)N(Cc1ccccc1)Cc1cc2cc(OC)ccc2[nH]c1=O (stereo not drawn) | -3 | -2 | 1.8 | -2 | 76*
C1=Nc2c(Nc3ccccc3)ncnc2Oc2ccccc21 | -4 | 23 | 0.8 | -1 | 18
Cc1c(C#N)c(N=CN(C)C)c(C(=O)c2ccc(Br)cc2)n1-c1ccccc1 | 5 | 28 | 1.2 | -4 | x
COc1ccc(N(C(=O)c2ccco2)S(=O)(=O)c2cc(Cl)c(Cl)cc2Cl)cc1 | -1 | 31* | 0.9 | -5 | x
Cc1cc(NC(=O)Cn2c(C)nc3ccccc3c2=O)ccc1Br | -3 | 25 | 0.9 | 10 | x
CC1CCN(CCCCOc2ccccc2[N+](=O)[O-])CC1 | 9 | 25 | 1.1 | 3 | x
O=C(N1CCOCC1)C1(c2ccccc2)CCCCC1 | -10 | 42* | 1.3 | 5 | 0
C=CCN(c1ccc(C(=O)N2CCCC2)cc1)S(C)(=O)=O | 5 | 39* | 1.4 | -1 | -7
C(=N\n1cnnc1)/c1cn(Cc2ccccc2)c2ccccc12 | -2 | 16 | 0.9 | -10 | 11
O=C(c1noc2c1CCCC2)N1CCCCC1 | 4 | 0 | 0.9 | -1 | -12
COc1ccc(F)cc1CN1CCN(c2cc(C)nc3c4c(C)cc(C)nc4nn23)CC1 | -10 | -3 | 1.9 | 2 | 52
